One block for each compound: values may come before it. The source made the active and inactive calls. The calls are words filed in the database; no cut-off is given here.
Tests used:
[1] = target: Ankyrin repeat and protein kinase domain-containing protein 1 (Homo sapiens) (UniProt Q8NFD2); assay: Inhibition of ANKK1 (unknown origin) assessed as residual enzyme activity at 10 uM by Ambit kinase binding assay relative to control
[2] = target: Tyrosine-protein kinase Blk (Homo sapiens) (UniProt P51451); assay: Inhibition of BLK (unknown origin) assessed as residual enzyme activity at 10 uM by Ambit kinase binding assay relative to control
[3] = target: Serine/threonine-protein kinase Nek1 (Homo sapiens) (UniProt Q96PY6); assay: Inhibition of NEK1 (unknown origin) assessed as residual enzyme activity at 10 uM by Ambit kinase binding assay relative to control
Serine/threonine-protein kinase Nek1 (Homo sapiens), sequence (Q96PY6 whole entry): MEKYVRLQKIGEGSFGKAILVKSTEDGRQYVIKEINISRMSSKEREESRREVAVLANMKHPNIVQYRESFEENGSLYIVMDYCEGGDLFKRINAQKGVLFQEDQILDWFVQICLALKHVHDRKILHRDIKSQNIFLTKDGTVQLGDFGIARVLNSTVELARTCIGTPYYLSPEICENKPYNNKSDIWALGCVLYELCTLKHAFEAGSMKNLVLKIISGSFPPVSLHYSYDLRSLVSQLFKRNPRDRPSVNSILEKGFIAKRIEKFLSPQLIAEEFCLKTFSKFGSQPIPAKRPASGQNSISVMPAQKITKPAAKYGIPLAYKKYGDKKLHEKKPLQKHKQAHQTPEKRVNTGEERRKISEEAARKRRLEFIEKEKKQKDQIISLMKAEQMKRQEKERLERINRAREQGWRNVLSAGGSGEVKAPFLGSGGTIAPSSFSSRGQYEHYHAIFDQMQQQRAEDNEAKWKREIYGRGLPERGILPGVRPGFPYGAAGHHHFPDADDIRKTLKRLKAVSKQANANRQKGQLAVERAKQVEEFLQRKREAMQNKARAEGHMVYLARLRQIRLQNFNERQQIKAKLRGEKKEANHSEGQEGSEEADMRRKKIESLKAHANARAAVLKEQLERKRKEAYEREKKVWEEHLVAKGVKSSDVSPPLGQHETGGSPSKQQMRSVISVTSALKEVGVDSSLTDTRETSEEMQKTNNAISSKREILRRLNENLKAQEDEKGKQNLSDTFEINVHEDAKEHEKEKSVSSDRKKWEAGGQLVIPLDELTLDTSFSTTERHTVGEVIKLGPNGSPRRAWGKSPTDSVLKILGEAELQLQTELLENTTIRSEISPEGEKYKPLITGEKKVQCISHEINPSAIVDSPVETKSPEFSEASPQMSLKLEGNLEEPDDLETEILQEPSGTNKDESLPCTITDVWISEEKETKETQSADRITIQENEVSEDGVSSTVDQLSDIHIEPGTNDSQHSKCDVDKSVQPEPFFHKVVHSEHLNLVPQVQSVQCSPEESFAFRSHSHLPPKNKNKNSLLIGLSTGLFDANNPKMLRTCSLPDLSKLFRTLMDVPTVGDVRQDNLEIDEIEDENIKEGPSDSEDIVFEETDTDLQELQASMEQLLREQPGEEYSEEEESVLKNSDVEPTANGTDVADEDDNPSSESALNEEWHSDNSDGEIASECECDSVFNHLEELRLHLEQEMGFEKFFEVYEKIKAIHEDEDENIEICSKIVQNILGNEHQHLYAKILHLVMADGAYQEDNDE

[4] = target: Serine/threonine-protein kinase pim-1 (Homo sapiens) (UniProt P11309); assay: Inhibition of PIM1 (unknown origin) assessed as residual enzyme activity at 10 uM by Ambit kinase binding assay relative to control
[5] = target: Serine/threonine-protein kinase pim-3 (Homo sapiens) (UniProt Q86V86); assay: Inhibition of PIM3 (unknown origin) assessed as residual enzyme activity at 10 uM by Ambit kinase binding assay relative to control
[6] = target: Ribosomal protein S6 kinase alpha-1 (Homo sapiens) (UniProt Q15418); assay: Inhibition of RPS6KA1 kinase domain 2 (unknown origin) assessed as residual enzyme activity at 10 uM by Ambit kinase binding assay relative to control
[7] = target: Ribosomal protein S6 kinase alpha-4 (Homo sapiens) (UniProt O75676); assay: Inhibition of RPS6KA4 kinase domain 2 (unknown origin) assessed as residual enzyme activity at 10 uM by Ambit kinase binding assay relative to control
Ribosomal protein S6 kinase alpha-4 (Homo sapiens), sequence (O75676 whole entry, looked up, the tested form may be a part): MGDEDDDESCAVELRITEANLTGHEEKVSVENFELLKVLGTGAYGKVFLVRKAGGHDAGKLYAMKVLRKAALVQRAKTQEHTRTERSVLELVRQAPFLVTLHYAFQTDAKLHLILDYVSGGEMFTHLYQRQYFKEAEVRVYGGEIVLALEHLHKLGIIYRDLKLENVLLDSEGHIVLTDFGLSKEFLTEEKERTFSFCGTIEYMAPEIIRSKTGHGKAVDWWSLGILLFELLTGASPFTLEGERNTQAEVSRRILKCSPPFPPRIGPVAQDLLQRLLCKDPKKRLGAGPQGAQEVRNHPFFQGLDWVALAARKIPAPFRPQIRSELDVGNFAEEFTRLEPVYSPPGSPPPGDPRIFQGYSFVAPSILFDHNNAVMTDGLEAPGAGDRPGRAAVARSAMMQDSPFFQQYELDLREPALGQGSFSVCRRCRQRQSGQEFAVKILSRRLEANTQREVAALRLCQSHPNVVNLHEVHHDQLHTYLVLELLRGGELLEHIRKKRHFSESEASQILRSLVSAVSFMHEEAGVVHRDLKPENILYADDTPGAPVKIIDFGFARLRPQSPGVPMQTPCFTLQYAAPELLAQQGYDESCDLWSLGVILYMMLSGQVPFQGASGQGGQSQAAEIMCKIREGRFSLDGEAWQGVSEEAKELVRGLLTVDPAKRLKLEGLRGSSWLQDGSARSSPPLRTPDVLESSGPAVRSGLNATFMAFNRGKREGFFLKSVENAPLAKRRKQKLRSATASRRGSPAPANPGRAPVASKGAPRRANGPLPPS

[8] = target: Myosin light chain kinase family member 4 (Homo sapiens) (UniProt Q86YV6); assay: Inhibition of SgK085 (unknown origin) assessed as residual enzyme activity at 10 uM by Ambit kinase binding assay relative to control
Myosin light chain kinase family member 4 (Homo sapiens), sequence (Q86YV6 whole entry): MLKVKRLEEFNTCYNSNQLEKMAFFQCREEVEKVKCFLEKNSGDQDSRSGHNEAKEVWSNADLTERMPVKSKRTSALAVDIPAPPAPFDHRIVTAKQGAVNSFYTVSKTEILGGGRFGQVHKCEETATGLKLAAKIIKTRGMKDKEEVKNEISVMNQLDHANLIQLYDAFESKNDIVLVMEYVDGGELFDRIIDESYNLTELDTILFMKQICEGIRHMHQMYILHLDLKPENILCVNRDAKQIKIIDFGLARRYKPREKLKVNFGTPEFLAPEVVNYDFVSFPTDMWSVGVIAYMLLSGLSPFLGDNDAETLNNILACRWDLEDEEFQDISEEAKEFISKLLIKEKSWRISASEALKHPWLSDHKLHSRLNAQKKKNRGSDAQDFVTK

[9] = target: Serine/threonine-protein kinase ULK3 (Homo sapiens) (UniProt Q6PHR2); assay: Inhibition of ULK3 (unknown origin) assessed as residual enzyme activity at 10 uM by Ambit kinase binding assay relative to control
HeLa S3 = assay: Reversal of nocodazole-induced mitotic arrest in human HeLa S3 cells expressing histone H2B-GFP assessed as DNA decondensation at 10 uM measured for 20 to 60 mins by immunofluorescence analysis; assay type: functional, cell-based; conditions: time 20-60 min
Procedure, shortened: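 HeLa S3 H2B-GFP cells were held in nocodazole (200 ng·ml⁻¹) with or without inhibitor. Mitotic exit was scored as DNA decondensation and nuclear envelope reassembly, imaged every 5 min (60X objective); 150 cells counted per population.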

[10] = target: ALK tyrosine kinase receptor (Homo sapiens, UniProt Q9UM73); assay: Inhibition of ALK (unknown origin) assessed as residual enzyme activity at 10 uM by Ambit kinase binding assay relative to control
[11] = target: Insulin-like growth factor 1 receptor (Homo sapiens, UniProt P08069); assay: Inhibition of IGF1R (unknown origin) assessed as residual enzyme activity at 10 uM by Ambit kinase binding assay relative to control
[12] = target: MAP/microtubule affinity-regulating kinase 4 (Homo sapiens) (UniProt Q96L34); assay: Inhibition of MARK4 (unknown origin) assessed as residual enzyme activity at 10 uM by Ambit kinase binding assay relative to control
MAP/microtubule affinity-regulating kinase 4 (Homo sapiens), sequence (Q96L34 whole entry): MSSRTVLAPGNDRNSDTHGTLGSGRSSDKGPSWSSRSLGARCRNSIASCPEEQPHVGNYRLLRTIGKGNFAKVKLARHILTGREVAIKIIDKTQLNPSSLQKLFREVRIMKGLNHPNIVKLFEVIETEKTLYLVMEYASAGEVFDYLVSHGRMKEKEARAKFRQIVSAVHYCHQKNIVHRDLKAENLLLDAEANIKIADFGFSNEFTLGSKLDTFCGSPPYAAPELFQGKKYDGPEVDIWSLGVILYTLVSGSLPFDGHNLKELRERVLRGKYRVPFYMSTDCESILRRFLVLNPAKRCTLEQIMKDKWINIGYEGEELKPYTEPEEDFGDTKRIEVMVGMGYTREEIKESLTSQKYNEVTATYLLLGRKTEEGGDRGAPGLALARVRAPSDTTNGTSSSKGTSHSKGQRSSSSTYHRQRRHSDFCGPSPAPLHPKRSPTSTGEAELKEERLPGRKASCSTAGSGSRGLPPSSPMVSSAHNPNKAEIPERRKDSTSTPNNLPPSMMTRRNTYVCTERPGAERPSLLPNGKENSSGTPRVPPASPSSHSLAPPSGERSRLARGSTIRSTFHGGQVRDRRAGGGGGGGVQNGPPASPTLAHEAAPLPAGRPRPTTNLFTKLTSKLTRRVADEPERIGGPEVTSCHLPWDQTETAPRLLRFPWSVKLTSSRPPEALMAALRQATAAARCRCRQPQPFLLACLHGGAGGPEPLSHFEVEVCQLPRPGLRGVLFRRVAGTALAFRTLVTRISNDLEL

UTRM10 [13] = assay: Induction of chromosome mis-segregation in UTRM10 cells (unknown origin) expressing LAP-tagged Mps1 M602Q mutant co-transfected with H2B-EYFP at 10 uM by time-lapse microscopy; assay type: functional, cell-based
UTRM10 [14] = assay: Inhibition of hyperphosphorylation of LAP-tagged Mps1 M602Q mutant (unknown origin) expressed in UTRM10 cells (unknown origin) measured after 90 mins by immunoblot analysis; assay type: cell-based; conditions: Homo sapiens
U2OS [15] = assay: Effect on thymidine-treated human U2OS cell populations after one cell doubling at 10 uM incubated for 4 hrs followed by thymidine release by immunofluorescence imaging analysis; assay type: functional, cell-based
U2OS [16] = assay: Effect on thymidine-treated human U2OS cell populations after two cell doubling at 10 uM incubated for 4 hrs followed by thymidine release by immunofluorescence imaging analysis; assay type: functional, cell-based
U2OS [17] = assay: Inhibition of anaphase delay in thymidine-treated human U2OS cells expressing H2B-GFP and Plk4 overexpression measured for 30 mins by time lapse imaging analysis; assay type: functional, cell-based
Procedure, shortened: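 U2OS H2B-GFP cells carrying doxycycline-inducible Plk4. Thymidine 18 h, release into doxycycline (2 μg·ml⁻¹) 10 h, second thymidine 18 h, release 6 h, then 5 μM inhibitor. Time-lapse imaging at 37°C, 5% CO₂ recorded time after NEBD to anaphase. Mean ± SD of 3 independent experiments; Student's t test.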

U2OS [18] = assay: Induction of multipolar anaphases in thymidine-treated human U2OS cells expressing H2B-GFP and Plk4 overexpression measured for 30 mins by time lapse imaging analysis; assay type: functional, cell-based
Procedure, shortened: (§1)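 Doxycycline-inducible Plk4 U2OS cells expressing H2B-GFP were blocked with thymidine for 18 hrs and released into doxycycline (2 μg·ml⁻¹) for 10 hrs. A second 18-hr thymidine block followed, then release for 6 hrs before 5 μM inhibitor, with or without Plk4 induction. Cells were imaged by time-lapse at 37°C, 5% CO₂, timed from NEBD, and bipolar versus multipolar anaphases were scored. Values are mean ± SD of 3 independent experiments.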

U2OS [19] = assay: Induction of premature entry into anaphase in thymidine-treated human U2OS cells expressing H2B-GFP and Plk4 overexpression measured for 30 mins by time lapse imaging analysis relative to control; assay type: functional; conditions: 0.5 h; procedure, shortened: as §1
TERT-RPE1 = assay: Antiproliferative activity against hTERT-RPE1 cells assessed as loss of clonal survival upto 25 uM incubated for 10 days by crystal violet staining based assay; assay type: toxicity, cell-based; conditions: human, tert-rpe1, 240 h, time 10 day
Procedure, shortened: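 Colony outgrowth: cells plated at 200 cells per 60-mm dish, exposed to compound or DMSO vehicle and stained with crystal violet after 10 days. HCT116 grown in McCoy's 5A; A549 and HeLa in DMEM; hTERT-RPE1 in DMEM/F-12. All media had 10% FBS and penicillin/streptomycin, 37°C, 5% CO2. Quantified from 3 independent experiments, mean + SD, Student's t test.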

HCT-116 [20] = assay: Antiproliferative activity against human HCT-116 cells with p53+/+ at 10 uM measured after 96 hrs in presence of Z-VAD-FMK by Syto60 staining based assay; assay type: functional, cell-based
HCT-116 [21] = assay: Antiproliferative activity against human HCT-116 cells with p53-/- at 10 uM measured after 96 hrs in presence of Z-VAD-FMK by Syto60 staining based assay; assay type: functional, cell-based
Focal adhesion kinase 1 = Focal adhesion kinase 1 (Homo sapiens, UniProt Q05397); assay: Binding affinity to FAK (unknown origin) assessed as dissociation constant by Ambit kinase binding assay
[22] = target: Cyclin-G-associated kinase (Homo sapiens, UniProt O14976); assay: Binding affinity to GAK (unknown origin) assessed as dissociation constant by Ambit kinase binding assay
Activated CDC42 kinase 1 = Activated CDC42 kinase 1 (Homo sapiens, UniProt Q07912); assay: Binding affinity to TNK2 (unknown origin) assessed as dissociation constant by Ambit kinase binding assay
Activated CDC42 kinase 1, sequence (Q07912 whole entry): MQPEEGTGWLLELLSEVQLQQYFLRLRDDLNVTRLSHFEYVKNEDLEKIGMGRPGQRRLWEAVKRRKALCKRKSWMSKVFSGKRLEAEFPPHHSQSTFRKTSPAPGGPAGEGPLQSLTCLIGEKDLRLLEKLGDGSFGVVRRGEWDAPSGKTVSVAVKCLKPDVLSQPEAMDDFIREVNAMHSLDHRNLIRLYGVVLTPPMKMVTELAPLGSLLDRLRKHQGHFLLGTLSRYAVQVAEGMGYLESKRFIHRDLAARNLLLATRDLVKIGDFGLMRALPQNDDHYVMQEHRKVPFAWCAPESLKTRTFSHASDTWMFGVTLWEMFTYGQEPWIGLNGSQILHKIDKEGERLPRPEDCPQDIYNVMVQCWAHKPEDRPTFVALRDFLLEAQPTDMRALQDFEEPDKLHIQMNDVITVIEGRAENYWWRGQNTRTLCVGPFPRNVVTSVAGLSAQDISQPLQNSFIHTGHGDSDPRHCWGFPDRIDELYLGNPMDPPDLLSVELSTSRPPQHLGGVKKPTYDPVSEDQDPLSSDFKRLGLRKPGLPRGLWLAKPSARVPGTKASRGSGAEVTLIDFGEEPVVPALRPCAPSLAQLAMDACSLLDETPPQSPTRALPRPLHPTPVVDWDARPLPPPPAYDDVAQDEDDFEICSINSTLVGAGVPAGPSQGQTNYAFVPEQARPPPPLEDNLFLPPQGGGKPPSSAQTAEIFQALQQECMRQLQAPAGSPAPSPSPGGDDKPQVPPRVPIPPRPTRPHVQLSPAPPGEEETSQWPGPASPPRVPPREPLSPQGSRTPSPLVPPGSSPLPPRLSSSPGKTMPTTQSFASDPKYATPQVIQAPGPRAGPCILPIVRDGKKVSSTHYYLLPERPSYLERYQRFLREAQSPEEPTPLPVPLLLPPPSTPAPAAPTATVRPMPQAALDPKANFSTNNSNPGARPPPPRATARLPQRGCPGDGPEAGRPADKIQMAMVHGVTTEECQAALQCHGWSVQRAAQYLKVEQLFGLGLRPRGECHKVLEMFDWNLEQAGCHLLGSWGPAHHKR

UTRM10 [23] = assay: Effect on centrosome overduplication in hydroxyurea-treated UTRM10 cells (unknown origin) at 10 to 25 uM incubated for 48 hrs by centrin staining based analysis; conditions: dose 10-25 µM

Ankyrin repeat and protein kinase domain-containing protein 1 (Homo sapiens), sequence (Q8NFD2 whole entry, the tested form may be a part): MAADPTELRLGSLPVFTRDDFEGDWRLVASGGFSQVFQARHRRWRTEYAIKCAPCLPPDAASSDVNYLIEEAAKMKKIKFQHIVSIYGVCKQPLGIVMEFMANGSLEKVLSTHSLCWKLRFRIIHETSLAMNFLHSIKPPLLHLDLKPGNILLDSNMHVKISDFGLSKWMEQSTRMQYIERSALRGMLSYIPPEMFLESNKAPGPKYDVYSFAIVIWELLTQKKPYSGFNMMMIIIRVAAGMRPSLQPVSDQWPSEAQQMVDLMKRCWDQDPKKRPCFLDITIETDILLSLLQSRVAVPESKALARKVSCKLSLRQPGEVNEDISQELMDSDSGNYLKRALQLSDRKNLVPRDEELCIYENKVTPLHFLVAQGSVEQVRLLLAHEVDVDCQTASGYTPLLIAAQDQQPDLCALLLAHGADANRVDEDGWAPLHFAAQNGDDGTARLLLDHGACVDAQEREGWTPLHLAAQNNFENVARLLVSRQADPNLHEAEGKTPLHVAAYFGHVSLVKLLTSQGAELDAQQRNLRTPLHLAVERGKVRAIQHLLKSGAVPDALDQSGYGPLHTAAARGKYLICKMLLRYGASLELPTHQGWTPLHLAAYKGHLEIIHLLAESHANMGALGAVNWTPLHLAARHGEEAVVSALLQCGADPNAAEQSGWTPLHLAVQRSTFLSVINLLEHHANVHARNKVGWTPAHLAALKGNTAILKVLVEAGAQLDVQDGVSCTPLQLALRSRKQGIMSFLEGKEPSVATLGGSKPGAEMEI

Activity [1]: 0.95% | Activity [2]: 12% | Activity [3]: 15% | Activity [4]: 24% | Activity [5]: 14% | Activity [6]: 3.8% | Activity [7]: 3.4% | Activity [8]: 0.25% | Activity [9]: 11%
SMILES: O=C1c2ccccc2-c2n[nH]c3cccc1c23

Activity [10]: 8.9% | Activity [11]: 0.9% | Activity [12]: 1.2% | Kd (Focal adhesion kinase 1): 440 nM | Kd [22]: 1100 nM | Kd (Activated CDC42 kinase 1): 3.1 µM
SMILES: COc1cc(N2CCC(O)CC2)ccc1Nc1cc(Nc2ccccc2S(=O)(=O)C(C)C)c2cc[nH]c2n1
Activity (HeLa S3): Active | Activity (UTRM10 [13]): inactive | inhibition (UTRM10 [14]): inactive | Activity (U2OS [15]): inactive | Activity (U2OS [16]): inactive | inhibition (U2OS [17]): Active | Activity (U2OS [18]): Active | Activity (U2OS [19]): ~60% | Activity (TERT-RPE1): Toxic | Activity (HCT-116 [20]): Active | Activity (HCT-116 [21]): Active | Activity (UTRM10 [23]): inactive

Reference: ChEMBL document CHEMBL5705891, “Small-molecule kinase inhibitors provide insight into Mps1 cell cycle function” (Nat Chem Biol, 2010)
